RAM inhibit: inhibitors of the yeast RAM network, primary screen, dse1pr::URA3 reporter, 5-FOA selection | S. cerevisiae dse1pr::URA3 reporter, 5-FOA growth OD615, 2 d; analog-sensitive cbk1-as2 kinase mutant strain | inhibition, % at 50 µM | 190,000 compounds, 1.8% hits;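 active = inhibition above a set limit, 3 SD over mean compound inhibition, cut at about 8.4% in these data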;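 also: inhibition rescues growth on 5-FOA so higher OD means more RAM inhibition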
Phagocytosis inh: inhibitors of macrophage phagocytosis, primary screen, imaging, J774A.1 cells, IgG beads | inhibition, % at 5 µM | AID 1029, 2008 | 110,000 compounds, 0.07% hits | J774A.1 macrophage IgG-bead phagocytosis;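 active = inhibition above the mean of the plate negative controls plus 5 SD, cut at about 13% in these data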;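 also: phagocytic index as fraction of beads internalized from green versus red external bead signal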
Yeast lifespan up: compounds extending yeast replicative lifespan, primary screen, S. cerevisiae, OD615; 130,000 compounds, 0.68% hits; AID 775, 2007; inhibition of the nicotinamide effect, % at 10 µM; S. cerevisiae growth with nicotinamide; deaD strain in restrictive glucose medium;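 active = inhibition above a set limit, placed 3 SD over the median of all compounds, cut at about 26% in these data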
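Material: Modified budding yeast, DeaD strain | Medium: Restrictive glucose medium | Probe or stimulus: 1.5 mM nicotinamide | Dosing: Single dose 10 µM compound, 0.25% DMSO | Times: 48 h at 30 °C | Technique: OD615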
Measles CPE: compounds protecting cells from measles virus cytopathic effect, primary screen, measles RdRp inhibitor project, single point, MLSMR library, absorbance. Measles virus-infected cells, CPE protection. protection (pct of control), % at 4 µM. 140,000 compounds, 1.5% hits. AID 841, 2007; in the data active = protection mostly above about 24%, no sharp cut-off; inactive = mostly below about 26%
Yeast growth inh: growth inhibitors of yeast BB579 in restrictive medium, primary screen, yeast lifespan-shortening project, S. cerevisiae; inhibition, % at 10 µM; OD615, 48 h; 140,000 compounds, 0.51% hits; AID 804, 2007;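 active = inhibition above a set limit, 3 SD over the mean compound inhibition, cut at about 44% in these data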
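Test system: DeaD yeast strain BB579 / Buffer or medium: restrictive glucose-based CSMM-D medium / Doses: single 10 µM dose / Schedule: 4 h cell preincubation, 48 h compound exposure, 30 °C humidified / Technique: culture absorbance at 615 nm / Controls: amphotericin B positive control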
Hits are given with their value; . = inactive; / = no result shown; [ ] = another dose, or the depositor's remark. In the library only some 3.6% were active in any assay of this set; here they are far more common.

SMILES	RAM inhibit	Phagocytosis inh	Yeast lifespan up	Measles CPE	Yeast growth inh
COc1ccc(-c2cc(=O)c3ccccc3s2)cc1	8.8	.	.	.	.
COc1ccc(NC(=O)c2cncc(Br)c2)cc1S(=O)(=O)N1CCCCC1	.	.	.	.	.
Cc1c(C(=O)OCCOc2ccc(Br)cc2)sc(=S)n1C	11	/	/	/	/
Cc1nc(-c2ccc(NC(=O)CC(C)C)cc2)cs1	.	.	.	.	.
CC[C@@H](C(=O)n1nc(C)cc1C)[C@H](NS(=O)(=O)c1ccc(C)cc1)c1ccccc1	10.0	.	.	.	.
CC(C)c1ccc(/C=C2\SC(N3CCCC3)=NC2=O)cc1	.	.	34	.	.
CC(C)C(NC(=O)c1ccccc1)C(=O)OCc1cc([N+](=O)[O-])cc2c1OCOC2 (stereo not given)	.	.	.	.	.
COC(=O)c1ccc(CSc2nc3ccccc3o2)cc1	8.8	.	.	.	.
COc1cc(S(=O)(=O)NC2CCCCC2C)ccc1-n1cnnn1 (stereo not given)	.	/	/	/	/
CCOC(=O)C1=C(c2ccccc2)O/C(=C(\C(=O)OC)C(F)(F)F)S1	11.2	.	.	.	.
Cc1ccc(C(=O)NC2c3ccccc3-c3ccccc32)cc1	.	.	.	.	.
Cc1cc(=O)n(-c2ccc(C(=O)O)cc2)[nH]1	.	/	/	/	/
NNc1ccc2c(C(F)(F)F)cc(C(F)(F)F)nc2n1	.	/	/	/	/
CS(=O)(=O)Nc1ccccc1C(=O)O	.	.	.	51	.
CCOC(=O)C(Cc1c[nH]c2ccccc12)NC(=O)c1ccco1 (stereo not given)	.	90[artifact]	.	.	.
CCn1c(SCC(N)=O)nnc1-c1ccco1	.	.	.	.	.
COc1ccc(CN2C(=O)c3ccccc3C2C(=O)NCc2cccnc2)c(OC)c1 (stereo not given)	.	.	.	33	.
CCCCCCCCn1c(N2CCN(c3cccc(Cl)c3)CC2)nc2c1c(=O)[nH]c(=O)n2C	9.1	.	.	.	.
Cc1ccccc1-n1nnnc1SCC(C)C	.	/	/	/	/
CCOc1cc(/C=C2\CCCC(C(=O)C(F)(F)F)=C2O)ccc1O	9.1	.	.	.	.
O=S(=O)(CCSc1ccccn1)c1nc2ccccc2s1	.	.	60	.	.
COc1ccc(CC(=O)NCc2n[nH]c(=S)n2-c2cccc(Cl)c2)cc1	.	/	/	/	/
Nc1oc2ccc(F)cc2c(=O)c1C=O	.	.	27	.	.
Cc1ccc(S(=O)(=O)N(C)C)cc1NC(=O)CN1C(=O)NC2(CCCc3ccccc32)C1=O (stereo not given)	.	.	.	.	.
CCc1sc(NC(=O)C(C)C)nc1-c1ccccc1	.	/	/	/	/
SMILES	RAM inhibit	Phagocytosis inh	Yeast lifespan up	Measles CPE	Yeast growth inh
Cc1cccc(C(=O)N[C@H](C(=O)Nc2nccs2)C(C)C)c1	.	.	.	.	.
CC(C)(C)NC(=O)CSc1nc2ccc(NC(=O)CSc3nnnn3Cc3ccccc3)cc2s1	.	.	.	44	.
CS(=O)(=O)N1CCc2cc(-c3csc(NC(=O)Cc4cccs4)n3)ccc21	.	.	.	101	.
C=CCn1cnc2c(c1=O)c1nc3ccccc3nc1n2/N=C/c1cc(OC)c(OC)c(OC)c1	.	.	.	.	58
O=C(/C=C/c1cccs1)c1ccc(Br)cc1	.	/	.	.	.
CCN(CC)c1ccc(C=C2C(=O)OC3(CCCC3)OC2=O)cc1	.	.	.	39.8	.
COc1cccc(-n2nc(-c3ccnn3-c3ccc(C)cc3)c(=O)n(C)c2=O)c1	.	.	.	.	.
Nc1cc(N)nc(SCC(=O)NCC2CCCO2)n1 (stereo not given)	.	.	.	31	.
O=C(CSc1cccc2cccnc12)OCC(=O)c1ccc(Br)cc1	9.6	/	.	.	.
O=C(Nc1cccc(Cl)c1)c1cc(S(=O)(=O)NCCc2ccc(Cl)cc2)ccc1F	10	.	.	.	.
Cc1cccc2nc(CSc3ccccc3C(=O)O)cn12	.	.	.	54	.
Cc1ccc(NC(=O)CCC(=O)OCCCC(F)(F)C(F)(F)F)cc1	.	.	.	.	.
COc1ccc(C(CNC(=O)c2cccc(Br)c2)N2CCCC2)cc1 (stereo not given)	.	.	122.7	.	.
CCCCC(c1nnnn1CC1CCCO1)N1CCN(c2nc3ccccc3s2)CC1 (stereo not given)	.	.	73	.	.
CC(=O)Nc1ccc(S(=O)(=O)Nc2cccc(N(C)S(C)(=O)=O)c2)cc1	.	.	.	.	.
CCCNC(=O)Cn1c(=O)/c(=C\c2ccc(-c3ccc([N+](=O)[O-])cc3)o2)s/c1=C\C(=O)C(C)(C)C	9.7	.	.	.	.
O=C(NCC1CCCO1)C(=O)NCC(c1ccco1)N1CCN(c2ccccc2F)CC1 (stereo not given)	.	.	.	.	.
CCN(CC)S(=O)(=O)c1ccc2oc(SCc3ccc(F)cc3)nc2c1	10.0	.	.	.	.
CCOC(=O)c1c(Nc2ccc(Cl)cc2)sc(/C=C2\C=Nc3ccccc32)c1O	9.3	.	.	.	.
CCCCCCCCCC(=O)NNC(=O)c1c(O)c2ccccc2n(CCC)c1=O	.	/	/	/	/
S=C(Nc1ccc2nsnc2c1)NC1CCCCC1	.	.	.	30	.
O=c1cc(-c2ccc(O)cc2)oc2ccccc12	.	/	/	/	/
Cc1ccc(S(=O)(=O)N2CCOCC2)cc1NC(=O)COC(=O)CSc1ccc(Br)cc1C	.	.	.	.	.
CCOC(=O)c1nn(-c2ccc(Cl)cc2)c2nc(Nc3ccccc3)cc(=O)n12	.	.	.	.	.
CCOC(=O)c1c(C)nc2sc(C(=O)Nc3ccccc3)c(N)c2c1-c1ccc(OC)cc1	.	.	.	.	.
SMILES	RAM inhibit	Phagocytosis inh	Yeast lifespan up	Measles CPE	Yeast growth inh
COc1ccc(S(=O)(=O)N2CCOCC2)cc1NC(=O)c1cccc2c(=O)c(C)c(-c3ccccc3)oc12	.	.	.	.	.
Cc1oc(-c2ccccc2Cl)nc1CSCC(=O)N1CCCC1	.	.	.	44.4	.
CCCn1c(=O)c(C(=O)NCc2ccco2)c(O)c2ccccc21	.	/	/	/	/
CCOC(=O)C1=C(CSc2nc(-c3ccccc3)ccc2C#N)OC(N)=C(C#N)C1c1cccnc1 (stereo not given)	.	.	.	.	.
N#Cc1ccc(OCC(=O)NC2=NCCS2)cc1	.	/	/	/	/
CCC(CC)C(=O)Nc1c(C)n(C)n(-c2ccccc2)c1=O	.	.	57	48	.
N#C/C(=C\c1cccs1)Sc1nc2ccccc2s1	9.1	/	.	.	.
COc1ccc(S(=O)(=O)NCc2ccccc2)cc1	.	.	.	.	.
O=C1/C(=C\c2ccc3c(c2)OCO3)CCC/C1=C/c1ccc2c(c1)OCO2	.	.	.	.	.
CC(C)(C)C1=CC(=O)C(=O)C(C(C)(C)C)=C1	.	.	40	.	.
Cc1cc(Nc2ccccc2)n(-c2ccc(C(=O)O)cc2)n1	.	/	/	/	/
CC(C)C(C(=O)Nc1ccc(N2CCOCC2)cc1)N1C(=O)c2ccccc2C1=O (stereo not given)	9.3	.	.	.	.
Cc1ccc(C(=O)O/N=C\c2ccc(N3CCOCC3)c([N+](=O)[O-])c2)cc1	.	/	.	.	.

Assay outcomes as filed in PubChem BioAssay.
